Measurements reported in ChEMBL document CHEMBL1128471, “Reversible inhibitors of the gastric (H+/K+)-ATPase. 4. Identification of an inhibitor with an intermediate duration of action” (J Med Chem, 1995).

Assays:
[1] = target: T1, Potassium-transporting ATPase (Sus scrofa) (UniProt P18434+P19156); assay: (§1) Inhibition of K+ -stimulated gastric ATPase activity was measured using lyophilized gastric vesicles at pH 7; assay type: tissue-based; set-up: concentration or dose not given beside the values; details: Stomach; concentration not given here
Procedure, shortened: (§2)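 K+-stimulated ATPase activity was measured in lyophilized (permeabilized) gastric vesicles at pH 7. The value is an IC50, or percent inhibition at the stated concentration where no IC50 could be determined.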

[2] = target: T2, Potassium-transporting ATPase (Rattus norvegicus) (UniProt P09626+P18598); assay: Inhibition of pentagastrin-stimulated gastric acid secretion at a single dose of 10 umol/kg.; assay type: functional; details: Stomach
Procedure, shortened: (§3)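 Anesthetized, lumen-perfused rats were given pentagastrin to stimulate gastric acid secretion, and compounds were given iv. The value is an ED50 (µmol/kg iv) with 95% confidence limits, or percent inhibition ± SEM at a single 10 µmol/kg iv dose.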

Canis familiaris [3] = assay: Mean percent peak inhibition of histamine-stimulated gastric acid secretion in the heidenhain pouch dog following a single dose of 1 umol/kg through iv administration.; assay type: functional; details: Canis lupus familiaris, Stomach
[4] = target: Potassium-transporting ATPase (Sus scrofa, UniProt P19156); assay: as §1; assay type: tissue-based, Stomach; procedure, shortened: as §2
Chain of Potassium-transporting ATPase (Sus scrofa, UniProt P19156) (P18434 whole entry): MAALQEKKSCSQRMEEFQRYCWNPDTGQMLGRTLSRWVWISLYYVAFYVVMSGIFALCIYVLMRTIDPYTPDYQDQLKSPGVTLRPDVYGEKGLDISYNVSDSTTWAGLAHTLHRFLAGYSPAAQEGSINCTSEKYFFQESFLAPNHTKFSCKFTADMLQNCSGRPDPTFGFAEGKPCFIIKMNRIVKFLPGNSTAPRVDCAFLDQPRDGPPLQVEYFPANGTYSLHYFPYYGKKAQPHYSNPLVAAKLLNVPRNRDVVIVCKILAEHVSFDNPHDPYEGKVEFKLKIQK
Chain of Potassium-transporting ATPase (Sus scrofa, UniProt P19156) (P19156 whole entry): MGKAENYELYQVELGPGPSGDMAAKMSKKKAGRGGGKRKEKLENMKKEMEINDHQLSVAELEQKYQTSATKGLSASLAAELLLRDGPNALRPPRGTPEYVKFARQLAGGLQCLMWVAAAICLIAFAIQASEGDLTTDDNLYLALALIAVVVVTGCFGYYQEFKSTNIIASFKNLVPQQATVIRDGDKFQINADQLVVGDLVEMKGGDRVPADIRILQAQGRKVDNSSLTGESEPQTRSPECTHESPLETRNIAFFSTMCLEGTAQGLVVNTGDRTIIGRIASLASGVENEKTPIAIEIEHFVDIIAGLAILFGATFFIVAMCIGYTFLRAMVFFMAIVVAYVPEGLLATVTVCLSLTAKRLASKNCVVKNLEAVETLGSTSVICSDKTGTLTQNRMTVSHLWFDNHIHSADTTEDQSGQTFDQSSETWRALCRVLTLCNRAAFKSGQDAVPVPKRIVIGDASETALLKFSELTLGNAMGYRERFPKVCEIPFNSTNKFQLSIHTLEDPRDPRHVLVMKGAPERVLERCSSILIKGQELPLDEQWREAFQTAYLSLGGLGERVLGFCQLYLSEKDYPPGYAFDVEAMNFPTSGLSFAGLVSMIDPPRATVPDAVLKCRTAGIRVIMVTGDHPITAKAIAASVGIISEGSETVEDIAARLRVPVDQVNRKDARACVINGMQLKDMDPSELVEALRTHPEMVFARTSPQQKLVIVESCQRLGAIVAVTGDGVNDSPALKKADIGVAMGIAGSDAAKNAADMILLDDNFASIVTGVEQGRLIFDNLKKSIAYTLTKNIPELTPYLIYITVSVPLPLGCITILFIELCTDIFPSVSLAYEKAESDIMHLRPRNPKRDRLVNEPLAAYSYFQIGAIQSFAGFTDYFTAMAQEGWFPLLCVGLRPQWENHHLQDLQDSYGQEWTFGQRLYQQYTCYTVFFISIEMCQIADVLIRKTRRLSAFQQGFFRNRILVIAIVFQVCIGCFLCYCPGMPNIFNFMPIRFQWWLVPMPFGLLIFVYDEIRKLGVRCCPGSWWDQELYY

Canis familiaris [5] = assay: Mean percent peak inhibition of histamine-stimulated gastric acid secretion in the heidenhain pouch dog following a single dose of 4 umol/kg through oral administration.; assay type: functional; details: Canis lupus familiaris, Stomach
[6] = target: T2, Potassium-transporting ATPase (Rattus norvegicus); assay: (§4) Inhibition of pentagastrin-stimulated gastric acid secretion in the anesthetized rat after iv administration; assay type: functional, organism-based; details: Stomach; procedure, shortened: as §3
[7] = target: T1, Potassium-transporting ATPase (Sus scrofa); assay: as §1; assay type: tissue-based; details: Stomach; concentration not given here; procedure, shortened: as §2
Rattus norvegicus [8] = assay: Inhibition of pentagastrin-stimulated gastric acid secretion in the anesthetized rat, ED50 (umol/kg iv) with 95% confidence limits.; assay type: functional; details: Stomach; procedure, shortened: as §3
[9] = target: T3, Potassium-transporting ATPase (Sus scrofa, UniProt P18434+P19156); assay: Inhibition of K+ -stimulated gastric ATPase activity was measured using lyophilized gastric vesicles at pH 7; Insoluble; assay type: tissue-based, Stomach
T3 sequence (P18434 whole entry): as the sequence (P18434 whole entry) above
T3 sequence (P19156 whole entry): as the sequence (P19156 whole entry) above

Rattus norvegicus [10] = assay: Inhibition of pentagastrin-stimulated gastric acid secretion in the anesthetized rat at a single dose of 10 umol/kg iv; Insoluble; assay type: functional, organism-based; details: Stomach; procedure, shortened: as §3
[11] = target: T1, Potassium-transporting ATPase (Sus scrofa); assay: Inhibition of K+ -stimulated gastric ATPase activity was measured using lyophilized gastric vesicles at pH 7 at 10; assay type: tissue-based; details: Stomach; concentration not given here; procedure, shortened: as §2
[12] = target: T3, Potassium-transporting ATPase; assay: as §1; assay type: tissue-based, Stomach; procedure, shortened: as §2
[13] = target: T1, Potassium-transporting ATPase (Sus scrofa); assay: Inhibition of K+ -stimulated gastric ATPase activity was measured using lyophilized gastric vesicles at pH 7 at 100; assay type: tissue-based; details: Stomach; concentration not given here; procedure, shortened: as §2
Rattus norvegicus [14] = assay: as §4; assay type: functional, Stomach; procedure, shortened: as §3

IC50 [4] | ED50 [6] | Structure (SMILES) | inhibition in vivo at 1 µmol/kg (Canis familiaris [3]) | inhibition in vivo at 4 µmol/kg (Canis familiaris [5]) | other results
 |  | CCCC(=O)c1cnc2c(C)cccc2c1Nc1ccccc1F |  |  | inhibition [1]: 53%; inhibition [2]: 29%
1700 nM | 2.6 µmol/kg | CCCC(=O)c1cnc2c(OC)cccc2c1Nc1ccccc1C | 67% | 83% | 
990 nM | 2.07 µmol/kg | Cc1ccccc1Nc1c(C(=O)C(C)C)cnc2c(OCCO)cccc12 | 56% | 54% | 
180 nM |  | CCC(=O)c1cnc2c(CO)cccc2c1Nc1ccc(O)cc1C | 59% | 24% | inhibition [2]: 90%
 |  | CCCC(=O)c1cnc2c(OCCOCCOCCO)cccc2c1Nc1ccccc1C | 20% | 78% | 
780 nM | 1.92 µmol/kg | CCC(=O)c1cnc2c(OCCOC)cccc2c1Nc1ccccc1C | 80% | 66% | 
 |  | CCCC(=O)c1cnc2c(OC)cccc2c1Nc1ccc(OC(C)=O)cc1C |  | 44% | inhibition [7]: 25%
 | 1.89 µmol/kg | CCCC(=O)c1cnc2c(OCCOCCO)cccc2c1Nc1ccccc1C | 52% |  | 
 |  | CCCC(=O)c1cnc2c(OC)cccc2c1Nc1ccc(CO)cc1 |  |  | inhibition [1]: 38%
1500 nM | 3.56 µmol/kg | CCCC(=O)c1cnc2c(OC)cccc2c1Nc1ccccc1OC | 73% | 18% | 
 |  | CCCC(=O)c1cnc2c(OC)cccc2c1Nc1ccc([N+](=O)[O-])cc1C |  |  | inhibition [7]: 17%
 |  | CCCC(=O)c1cnc2c(C)cccc2c1Nc1cc(C)ccc1OC |  |  | inhibition [1]: 56%
1600 nM | 5.24 µmol/kg | CCCC(=O)c1cnc2c(OC)cccc2c1Nc1c(C)cccc1C | 62% | 75% | 
3000 nM |  | CCCC(=O)c1cnc2c(C3CO3)cccc2c1Nc1ccccc1C (stereo not drawn) | 53% |  | ED50 (Rattus norvegicus [8]): 3.1 µmol/kg
 | 5.6 µmol/kg | CCCC(=O)c1cnc2c(OC)cccc2c1Nc1c(C)ccc(O)c1C | 36% |  | inhibition [1]: 35%
 |  | CCCC(=O)c1cnc2c(C)cccc2c1Nc1ccc(Cl)cc1C |  |  | inhibition [1]: 15%
1400 nM |  | CCCC(=O)c1cnc2c(OC)cccc2c1Nc1cccc(C)c1C | 77% | 67% | inhibition [2]: 60%
2300 nM | 3.9 µmol/kg | CCCC(=O)c1cnc2c(OC)cccc2c1Nc1ccc(F)cc1C | 36% | 64% | 
500 nM | 6.4 µmol/kg | CCCC(=O)c1cnc2c(OC)cccc2c1Nc1c(C)cc(O)cc1C | 32% | 25% | 
3500 nM | 2.91 µmol/kg | CCCC(=O)c1cnc2c(OCCOC)cccc2c1Nc1ccc(F)cc1C | 65% | 46% | 
 | 2.09 µmol/kg | CCCC(=O)c1cnc2c(CO)cccc2c1Nc1ccc(O)cc1C | 64% | 29% | 

IC50 [4] | ED50 [6] | Structure (SMILES) | inhibition in vivo at 1 µmol/kg (Canis familiaris [3]) | inhibition in vivo at 4 µmol/kg (Canis familiaris [5]) | other results
 |  | CCCC(=O)c1cnc2c(OC)cccc2c1Nc1cc(C)c(O)c(C)c1 |  |  | IC50 [9]: Insoluble
 |  | CCCC(=O)c1cnc2ccc(-c3ccccc3)cc2c1Nc1ccccc1C |  |  | inhibition (Rattus norvegicus [10]): Insoluble; inhibition [11]: 35%
2400 nM | 3.9 µmol/kg | CCCC(=O)c1cnc2c(C)cccc2c1Nc1ccc(OC)cc1OC | 41% |  | 
1270 nM | 7.61 µmol/kg | CCCC(=O)c1cnc2c(OC)cccc2c1Nc1ccc(OC)cc1C | 71% |  | 
 |  | CCCC(=O)c1cnc2c(C3OC3CO)cccc2c1Nc1ccccc1C (stereo in doubt; 29a) |  |  | IC50 [12]: 3.1 µM
210 nM | 1.98 µmol/kg | CCCC(=O)c1cnc2c(OC)cccc2c1Nc1ccc(O)cc1C | 76% | 46% | 
 |  | CCCC(=O)c1cnc2c(OC)cccc2c1Nc1cc(F)cc(F)c1 |  |  | inhibition [1]: 63%
 |  | CCCC(=O)c1cnc2c(OC)cccc2c1Nc1ccc(O)c(Cl)c1 |  |  | inhibition [1]: 16%
 |  | CCCC(=O)c1cnc2c(OC)cccc2c1Nc1ccc(O)c(F)c1 |  |  | inhibition [1]: 40%
2600 nM |  | CCCC(=O)c1cnc2c(CCCO)cccc2c1Nc1ccccc1C |  | 48% | inhibition [2]: 63%
 |  | CCCC(=O)c1cnc2c(OC)cccc2c1Nc1ccc(OC(=O)C(C)C)cc1C |  | 25% | inhibition [7]: 44%
1400 nM | 3.61 µmol/kg | COCCOc1cccc2c(Nc3ccccc3C)c(C(=O)C(C)C)cnc12 | 65% | 86% | 
 |  | CCCC(=O)c1cnc2c(C)cccc2c1Nc1ccc(Cl)cc1Cl |  |  | inhibition [1]: 31%
 |  | CCCC(=O)c1cnc2cc(OC)ccc2c1Nc1ccccc1C |  |  | inhibition [2]: 28%; inhibition [11]: 41%
61 nM | 2.74 µmol/kg | CCCC(=O)c1cnc2c(C(C)O)cccc2c1Nc1ccc(O)cc1C (stereo not drawn) | 30% |  | 
36 nM | 1.72 µmol/kg | Cc1cc(O)ccc1Nc1c(C(=O)C(C)C)cnc2c(CO)cccc12 | 47% |  | 
2000 nM | 2.85 µmol/kg | CCC(=O)c1cnc2c(OCCO)cccc2c1Nc1ccc(F)cc1C | 58% | 72% | 
380 nM |  | CCC(=O)c1cnc2c(CO)cccc2c1Nc1ccccc1C | 83% | 35% | inhibition [2]: 74%
 |  | CCCC(=O)c1cnc2cc(CO)ccc2c1Nc1ccccc1C |  |  | inhibition [13]: 44%
760 nM | 1.72 µmol/kg | CCC(=O)c1cnc2c(OCCO)cccc2c1Nc1ccccc1C | 82% | 82% | 
890 nM | 2.35 µmol/kg | CCCC(=O)c1cnc2c(OC)cccc2c1Nc1ccccc1CC | 77% | 85% | 

IC50 [4] | ED50 [6] | Structure (SMILES) | inhibition in vivo at 1 µmol/kg (Canis familiaris [3]) | inhibition in vivo at 4 µmol/kg (Canis familiaris [5]) | other results
2000 nM | 2.9 µmol/kg | CCCC(=O)c1cnc2c(Oc3cnccn3)cccc2c1Nc1ccccc1C | 49% | 43% | 
2900 nM | 3.05 µmol/kg | CCCC(=O)c1cnc2c(C)cccc2c1Nc1ccccc1CC | 66% |  | 
 | 1.72 µmol/kg | CCCC(=O)c1cnc2c(CO)cccc2c1Nc1ccccc1C | 39% | 56% | 
 | 2.75 µmol/kg | CCCC(=O)c1cnc2c(OCCOC)cccc2c1Nc1ccccc1C | 51% | 81% | 
 | 3.57 µmol/kg | Cc1cc(F)ccc1Nc1c(C(=O)C(C)C)cnc2c(CO)cccc12 | 59% | 42% | 
370 nM | 3.69 µmol/kg | CCCC(=O)c1cnc2c(C(C)O)cccc2c1Nc1ccccc1C (stereo not drawn) | 46% | 49% | 
 | 2.92 µmol/kg | CCCC(=O)c1cnc2c(OCCO)cccc2c1Nc1ccc(F)cc1C | 44% | 80% | 
1800 nM |  | CCCC(=O)c1cnc2c(OCCCNC(C)=O)cccc2c1Nc1c(C)cccc1C | 86% | 40% | inhibition [2]: 75%
 |  | CCCC(=O)c1cnc2c(OC)cccc2c1Nc1cc(F)c(O)c(F)c1 |  |  | inhibition [1]: 11%
 |  | CCCC(=O)c1cnc2c(OC)cccc2c1Nc1ccc(O)c(CN(C)C)c1 |  |  | inhibition [1]: 35%
710 nM | 4.66 µmol/kg | CCCC(=O)c1cnc2c(F)cccc2c1Nc1ccc(O)cc1C | 31% | 17% | 
3000 nM | 3.12 µmol/kg | CCCC(=O)c1cnc2c(C)cccc2c1Nc1ccccc1C | 38% |  | 
19000 nM |  | CCCC(=O)c1cnc2c(OC)cccc2c1Nc1ccc(OC(=O)CC)cc1C |  | 45% | 
1600 nM | 4.2 µmol/kg | Cc1cc(F)ccc1Nc1c(C(=O)C(C)C)cnc2c(OCCO)cccc12 | 66% | 75% | 
2000 nM |  | CCC(=O)c1cnc2c(OCCOC)cccc2c1Nc1ccc(F)cc1C | 36% | 94% | Inhibition (Rattus norvegicus [14]): 70%
 |  | CCCC(=O)c1cnc2c(C)cccc2c1Nc1cc(OC)ccc1OC |  |  | inhibition [1]: 29%; inhibition [2]: 28%
 |  | CCCC(=O)c1cnc2c(OC)cccc2c1Nc1ccc(N2CCCC2)cc1C |  |  | inhibition [1]: 5%; inhibition [2]: 0%
5900 nM |  | CCCC(=O)c1cnc2c(C(=O)O)cccc2c1Nc1ccccc1C |  |  | inhibition (Rattus norvegicus [10]): Insoluble
2000 nM | 4.9 µmol/kg | CCCC(=O)c1cnc2c(OC)cccc2c1Nc1ccccc1OCC |  |  | 
3100 nM | 2.88 µmol/kg | CCCC(=O)c1cnc2c(C)cccc2c1Nc1c(C)cccc1C | 45% |  | 
 | 2.4 µmol/kg | CCCC(=O)c1cnc2c(OCCO)cccc2c1Nc1ccccc1C | 64% | 96% | 
